From ChEMBL document CHEMBL1145748, “Nonpeptide alphavbeta3 antagonists. 8. In vitro and in vivo evaluation of a potent alphavbeta3 antagonist for the prevention and treatment of osteoporosis” (J Med Chem, 2003) come the findings set out here.

Data set [1] can be described thus: Partition coefficient (logP). It counts as physicochemical. The settings on record: octanol/water. An outline of the steps: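 Partitioning between octanol and pH 7.4 buffer.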
The target of another data set is Integrin alpha-V/beta-3 (Homo sapiens, UniProt P05106+P06756). In words: Inhibition of alphaV-beta3 integrin binding. It counts as protein-complex assay. An outline of the steps: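 Scintillation-proximity assay. Displacement of a 125I-labelled iodobenzenesulfonylamino naphthyridine propionic acid radioligand from purified recombinant human αvβ3 is measured.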
Integrin alpha-V/beta-3, sequence (P05106 27-788 limits assumed): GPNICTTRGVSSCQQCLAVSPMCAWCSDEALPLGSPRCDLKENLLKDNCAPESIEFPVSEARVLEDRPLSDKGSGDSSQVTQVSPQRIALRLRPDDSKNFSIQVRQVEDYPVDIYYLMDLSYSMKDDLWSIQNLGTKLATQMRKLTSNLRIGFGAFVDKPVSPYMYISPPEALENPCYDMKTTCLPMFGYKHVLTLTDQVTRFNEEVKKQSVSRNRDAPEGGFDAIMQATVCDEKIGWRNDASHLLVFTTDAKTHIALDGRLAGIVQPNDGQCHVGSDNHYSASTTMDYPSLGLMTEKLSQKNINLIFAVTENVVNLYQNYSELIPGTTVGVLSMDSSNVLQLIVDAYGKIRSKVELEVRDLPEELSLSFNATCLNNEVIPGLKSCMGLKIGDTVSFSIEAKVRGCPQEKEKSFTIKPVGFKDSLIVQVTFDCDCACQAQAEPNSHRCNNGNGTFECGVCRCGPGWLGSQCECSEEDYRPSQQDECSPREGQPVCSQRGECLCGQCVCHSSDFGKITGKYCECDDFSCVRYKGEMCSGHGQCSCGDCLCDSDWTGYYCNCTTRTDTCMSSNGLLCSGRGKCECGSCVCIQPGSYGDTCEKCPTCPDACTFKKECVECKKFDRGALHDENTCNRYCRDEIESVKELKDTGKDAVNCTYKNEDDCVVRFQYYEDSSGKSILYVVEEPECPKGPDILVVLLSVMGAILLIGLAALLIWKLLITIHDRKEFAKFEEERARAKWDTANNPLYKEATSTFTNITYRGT
Integrin alpha-V/beta-3, sequence (P06756 31-889 limits assumed): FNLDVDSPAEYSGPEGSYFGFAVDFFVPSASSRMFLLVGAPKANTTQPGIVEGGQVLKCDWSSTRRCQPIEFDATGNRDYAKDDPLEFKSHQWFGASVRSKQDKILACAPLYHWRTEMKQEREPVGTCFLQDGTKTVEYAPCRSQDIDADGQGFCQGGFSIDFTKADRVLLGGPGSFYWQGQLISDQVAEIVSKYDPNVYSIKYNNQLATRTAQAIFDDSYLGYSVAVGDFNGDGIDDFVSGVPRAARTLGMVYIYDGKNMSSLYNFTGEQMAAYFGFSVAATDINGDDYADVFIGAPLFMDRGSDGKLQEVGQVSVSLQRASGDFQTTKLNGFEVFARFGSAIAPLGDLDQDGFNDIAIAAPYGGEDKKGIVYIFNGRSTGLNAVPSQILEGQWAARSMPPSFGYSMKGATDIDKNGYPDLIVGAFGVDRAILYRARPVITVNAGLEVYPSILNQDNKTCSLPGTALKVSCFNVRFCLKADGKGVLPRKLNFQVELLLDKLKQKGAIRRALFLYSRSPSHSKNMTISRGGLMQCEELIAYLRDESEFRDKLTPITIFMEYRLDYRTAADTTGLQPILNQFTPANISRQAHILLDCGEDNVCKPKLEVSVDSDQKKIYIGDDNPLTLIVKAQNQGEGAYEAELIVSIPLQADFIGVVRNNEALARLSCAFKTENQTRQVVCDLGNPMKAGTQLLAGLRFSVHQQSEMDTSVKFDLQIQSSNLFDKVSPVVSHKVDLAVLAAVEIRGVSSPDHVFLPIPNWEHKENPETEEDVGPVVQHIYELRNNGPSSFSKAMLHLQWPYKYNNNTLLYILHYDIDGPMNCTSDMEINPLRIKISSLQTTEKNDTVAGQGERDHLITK
Integrin alpha-V/beta-3, sequence (P06756 891-1048 limits assumed): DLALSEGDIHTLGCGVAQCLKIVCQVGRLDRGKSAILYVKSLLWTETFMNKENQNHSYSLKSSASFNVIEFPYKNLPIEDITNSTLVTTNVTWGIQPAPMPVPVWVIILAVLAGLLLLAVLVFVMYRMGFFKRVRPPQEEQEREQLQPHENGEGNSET

A short description of data set [2]: Bioavailability in dog. It counts as ADME, organism-based, Canis lupus familiaris. The conditions noted are these: in vivo. An outline of the steps:
(§1)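 Dogs given 0.2 mpk iv and 1 mpk po, in water; bioavailability, clearance and half-life taken from the plasma PK profile.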

Data set [3] can be described thus: Plasma clearance in dog was determined. It counts as ADME, organism-based, Canis lupus familiaris. An outline of the steps:
as §1

Data set [4] in a line: Half life of compound was determined in dog. It counts as ADME, organism-based, Canis lupus familiaris. The settings on record: in vivo. An outline of the steps:
as §1

Data set [5] can be described thus: Percent binding of compound towards human plasma protein was determined. It counts as ADME, cell-free. An outline of the steps:
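Human plasma, diluted, with ultrafiltration in pH 7.4 buffer at room temperature. Solutions analyzed by HPLC; high-throughput format.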

The species named for data set [6] is Rattus norvegicus. In words: Inhibitory effect of 30 mpk compound b.i.d. for 28 days was determined by bone mineral density in ovariectomized female rat. It counts as functional. An outline of the steps: (§2)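 Female rats ovariectomized and, within 24 h, dosed orally b.i.d. for 28 days (n = 10/group), with sham and OVX-vehicle groups. BMD measured by DXA at the distal femoral metaphysis and central femur. Result expressed as DFM:central BMD ratio (mean ± SEM).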

Data set [7] is described as follows: Half life of compound was determined in rhesus monkey. It counts as ADME. The settings on record: cercopithecidae, in vivo.
The species named for data set [8] is Rattus norvegicus. In words: distal femoral metaphysis bone mineral density in young male rat after constant infusion of compound was determined. It counts as functional. An outline of the steps: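 Growing male Sprague–Dawley rats (160 g) treated 10 days. Compound at 60 mg/mL in water with <1 equiv 1 N HCl, given by implanted subcutaneous osmotic minipump to a steady-state concentration of 800 nM (n = 15). PK checked in 3 parallel rats. Alendronate control 0.005 mpk sc qd. Right femur excised, stored in 70% ethanol, DFM BMD by DXA.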

Data set [9] in a line: Bioavailability in rat. The conditions noted are these: in vivo. It counts as ADME, organism-based.
For data set [10], the species on record is Rattus norvegicus. Description: Inhibitory effect of 10 mpk compound b.i.d. for 28 days was determined by bone mineral density in ovariectomized female rat. It counts as functional. In outline:
as §2

Data set [11] can be described thus: Bioavailability of compound was determined in rhesus monkey. It counts as ADME, organism-based, Macaca mulatta. The conditions noted are these: in vivo.
Data set [12] can be described thus: Selectivity for alphaV-beta3 over alphaV-beta5 integrins. The arrangement: species or system Homo sapiens. In outline:
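αvβ3 binding is measured by SPA displacement of a 125I-iodobenzenesulfonylamino radioligand from purified recombinant human αvβ3. The αvβ5 counterscreen uses the same radioligand displaced from purified recombinant αvβ5 in a similar SPA.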

Data set [13] can be described thus: Half life of compound was determined in rat. It counts as ADME, organism-based. The settings on record: in vivo.
Data set [14] can be described thus: Plasma clearance in rhesus monkey was determined. It counts as ADME, organism-based. The settings on record: cercopithecidae.
Data set [15] is described as follows: Plasma clearance in rat was determined. It counts as ADME, organism-based.

Structures are written as SMILES.

For orientation: logP means the decadic logarithm of the partition coefficient of the neutral form, usually between octanol and water. For orientation: IC50 means the concentration at which inhibition is half-maximal. In general, bioavailability refers to the share of a dose that reaches the circulation, judged against a reference dose that is usually intravenous. In general, clearance refers to the rate of elimination divided by the concentration. For orientation: half-life means the time needed for the level to fall by half in the phase considered. Take `O=C(O)C[C@@H](c1cccnc1)N1CCN(CCCc2ccc3c(n2)NCCC3)C1=O`: in [1], the log partition coefficient (logP) is -0.55. At Integrin alpha-V/beta-3, this compound yielded an IC50 of 0.25 nM. In [2], the bioavailability amounted to 10%. The clearance in data set [3] is 70 mL/min/kg. For the same compound, in data set [4], the half-life is 0.9 h. In [5], this compound came in with a Plasma protein binding of 61%.

At Integrin alpha-V/beta-3, `COc1ccc([C@H](CC(=O)O)N2CCN(CCC(=O)c3ccc4c(n3)NCCC4)C2=O)cn1` gave an IC50 of 3 nM.

`COc1ccc([C@H](CC(=O)O)N2CCN(CCCc3ccc4c(n3)NCCC4)C2=O)cc1F` showed a logP in data set [1] of 0.82. Moreover, the IC50 at Integrin alpha-V/beta-3 came out at 0.35 nM. The same compound came in with a bioavailability in data set [2] of 94%. The clearance in data set [3] turned out to be 5.1 mL/min/kg. Further, in data set [4], the half-life was 2.6 h. In data set [5], this compound came in with a Plasma protein binding of 95%.

`COc1ccc([C@H](CC(=O)O)N2CCN(CCCc3ccc4c(n3)NC(O)CC4)C2=O)cn1` (some centres not stated): at Integrin alpha-V/beta-3, the IC50 came to 0.4 nM.

Compound `COc1ccc([C@H](CC(=O)O)N2CCN(CCCc3ccc4c(n3)NC(=O)CC4)C2=O)cn1` yielded an IC50 on Integrin alpha-V/beta-3 of 141 nM.

Compound `COc1ccc([C@H](CC(=O)O)N2CCN(CCCc3ccc4c(n3)NCCC4)C2=O)cn1` had a logP in [1] of 0.21. The DFM:central BMD ratio was determined as 0.951 in the data set listed under Rattus norvegicus [6] and 0.908 in the data set filed under Rattus norvegicus [10]. For the same compound, the values for the half-life in data set [7], in data set [13] and in data set [4] were 2 h, 3 h and 3.5 h, respectively. In addition, the IC50 came out at 0.08 nM on Integrin alpha-V/beta-3 and 10 nM in data set [12]. In the data set filed under Rattus norvegicus [8], this compound came in with a BMD of 142.2 mg cm**-2. The figures for the bioavailability in data set [9], in data set [2] and in [11] were 26%, 64% and 74%, respectively. In addition, the clearance in data set [3] came out at 6.4 mL/min/kg; in data set [14], 9 mL/min/kg; in data set [15], 47 mL/min/kg. Also, the Plasma protein binding in [5] is 88%.

In turn, `O=C(O)C[C@@H](c1ccc2c(c1)OCC2)N1CCN(CCCc2ccc3c(n2)NCCC3)C1=O` registered a log partition coefficient (logP) in data set [1] of 0.8. The same compound had an IC50 on Integrin alpha-V/beta-3 of 0.1 nM. Besides, the bioavailability in [2] came to 75%. Moreover, the clearance in data set [3] amounted to 4.1 mL/min/kg. The half-life in data set [4] is 2.7 h. The Plasma protein binding in data set [5] is given as 98%.
